From ChEMBL document CHEMBL2086312, “Synthesis and biological evaluation of new 5-benzylated 4-oxo-3,4-dihydro-5H-pyridazino[4,5-b]indoles as PI3Kα inhibitors” (Eur J Med Chem, 2012)

Assays:
[1] = system: NCI-H727; test: Antiproliferative activity against human NCI-H727 cells incubated for 48 hrs by […] dye staining based assay; type: functional, cell-based; conditions: NCI-H727, 48 h
Summary of the method: (§1)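 Cells were grown per ECACC recommendations and seeded in triplicate at 2 × 10³ (HCT-116) or 4 × 10³ (other lines) per well. After 24 h attachment, they were exposed 48 h to increasing concentrations of 0.1 to 25. Cells were then fixed in cold 90% ethanol/5% acetic acid, nuclei were Hoechst-stained, and nuclei were counted by automated imaging.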

[2] = system: PC-3; test: Antiproliferative activity against human PC3 cells incubated for 48 hrs by […] dye staining based assay; type: functional, cell-based; conditions: PC-3, 48 h; summary of the method: as §1
[3] = system: HCT-116; test: Antiproliferative activity against human HCT116 cells incubated for 48 hrs by […] dye staining based assay; type: functional, cell-based; conditions: HCT-116, 48 h; summary of the method: as §1
[4] = system: Huh-7; test: Antiproliferative activity against human HuH7 cells incubated for 48 hrs by […] dye staining based assay; type: functional, cell-based; conditions: Huh-7, 48 h
Summary of the method: (§2)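 After 24 h attachment, they were exposed 48 h to increasing concentrations of 0.1 to 25. Cells were then fixed in cold 90% ethanol/5% acetic acid, nuclei were Hoechst-stained, and nuclei were counted by automated imaging.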

[5] = Antiproliferative activity against human Skin fibroblasts incubated for 48 hrs by […] dye staining based assay; conditions: Skin fibroblast; summary of the method: as §1
[6] = system: Caco-2; test: Antiproliferative activity against human Caco2 cells incubated for 48 hrs by […] dye staining based assay; type: functional, cell-based; conditions: Caco-2, 48 h; summary of the method: as §2
[7] = target: Dual specificity tyrosine-phosphorylation-regulated kinase 1A (Rattus norvegicus, UniProt Q63470); test: Inhibition of rat recombinant GST-tagged DYRK1A expressed in Escherichia coli using myelin basic protein substrate
[8] = system: MDA-MB-231; test: Antiproliferative activity against human MDA-MB-231 cells incubated for 48 hrs by […] dye staining based assay; type: functional, cell-based; conditions: MDA-MB-231, 48 h; summary of the method: as §2
[9] = target: PI3-kinase p110-alpha/p85-alpha (Homo sapiens, UniProt P42336); test: Inhibition of PI3K p110alpha/p85alpha by fluorescence based immunoassay; type: protein-complex assay
PI3-kinase p110-alpha/p85-alpha, sequence (P27986 whole entry): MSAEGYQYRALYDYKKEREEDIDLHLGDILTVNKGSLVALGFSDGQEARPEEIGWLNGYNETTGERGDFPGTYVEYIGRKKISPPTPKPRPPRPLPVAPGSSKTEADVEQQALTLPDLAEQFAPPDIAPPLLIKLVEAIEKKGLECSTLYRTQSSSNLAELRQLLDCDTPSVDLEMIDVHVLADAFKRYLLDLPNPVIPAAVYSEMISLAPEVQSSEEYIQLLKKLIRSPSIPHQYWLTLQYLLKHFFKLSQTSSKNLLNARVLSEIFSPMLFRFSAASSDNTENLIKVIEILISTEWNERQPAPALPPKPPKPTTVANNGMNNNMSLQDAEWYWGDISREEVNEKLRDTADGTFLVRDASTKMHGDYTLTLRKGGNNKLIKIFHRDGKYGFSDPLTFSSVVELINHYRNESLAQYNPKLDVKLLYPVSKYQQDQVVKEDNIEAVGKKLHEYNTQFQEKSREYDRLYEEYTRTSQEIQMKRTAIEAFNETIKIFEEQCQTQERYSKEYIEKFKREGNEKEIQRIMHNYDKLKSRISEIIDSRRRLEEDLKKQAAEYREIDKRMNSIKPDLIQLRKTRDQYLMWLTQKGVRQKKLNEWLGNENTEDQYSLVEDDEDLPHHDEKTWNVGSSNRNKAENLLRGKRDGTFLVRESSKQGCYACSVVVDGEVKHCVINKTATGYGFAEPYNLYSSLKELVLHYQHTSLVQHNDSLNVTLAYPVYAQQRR
PI3-kinase p110-alpha/p85-alpha, sequence (P42336 whole entry): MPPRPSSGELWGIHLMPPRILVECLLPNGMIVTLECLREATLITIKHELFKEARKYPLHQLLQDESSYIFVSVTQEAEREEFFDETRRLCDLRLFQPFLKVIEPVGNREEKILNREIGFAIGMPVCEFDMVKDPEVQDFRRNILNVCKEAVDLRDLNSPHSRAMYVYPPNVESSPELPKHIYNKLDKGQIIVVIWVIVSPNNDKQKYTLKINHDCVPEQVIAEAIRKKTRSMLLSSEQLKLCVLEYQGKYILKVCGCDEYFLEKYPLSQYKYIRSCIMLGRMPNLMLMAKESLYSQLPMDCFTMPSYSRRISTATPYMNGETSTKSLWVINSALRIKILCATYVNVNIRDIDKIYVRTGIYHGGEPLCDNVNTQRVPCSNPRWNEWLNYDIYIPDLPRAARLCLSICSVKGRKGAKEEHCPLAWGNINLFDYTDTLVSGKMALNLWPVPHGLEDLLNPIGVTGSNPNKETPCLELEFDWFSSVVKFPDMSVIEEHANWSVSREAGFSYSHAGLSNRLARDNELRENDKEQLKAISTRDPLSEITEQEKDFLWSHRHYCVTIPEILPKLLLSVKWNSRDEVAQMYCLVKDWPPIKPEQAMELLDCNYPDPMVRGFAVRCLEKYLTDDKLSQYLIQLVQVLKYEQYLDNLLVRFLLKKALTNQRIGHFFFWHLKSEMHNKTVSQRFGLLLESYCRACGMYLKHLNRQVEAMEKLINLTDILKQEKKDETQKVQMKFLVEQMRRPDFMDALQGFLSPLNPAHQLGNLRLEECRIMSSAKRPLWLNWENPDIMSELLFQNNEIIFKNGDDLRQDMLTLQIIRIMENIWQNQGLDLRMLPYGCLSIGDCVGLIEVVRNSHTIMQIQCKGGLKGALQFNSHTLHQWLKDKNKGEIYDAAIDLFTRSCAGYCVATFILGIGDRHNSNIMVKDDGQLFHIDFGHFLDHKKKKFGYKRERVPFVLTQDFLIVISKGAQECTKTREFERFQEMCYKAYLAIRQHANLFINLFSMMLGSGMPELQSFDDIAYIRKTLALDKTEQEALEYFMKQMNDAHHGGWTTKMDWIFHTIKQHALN
Summary of the method: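 ADAPTA TR-FRET ADP-detection kinase assay. Detection used 6 nM Eu-anti-ADP antibody, 12 nM Alexa647-ADP tracer and 30 mM EDTA for 30 min. Read-out was excitation 340 nm with 665/615 nm emission ratio, converted to % conversion via an ATP–ADP titration curve.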

[10] = target: Cyclin-dependent kinase 5/CDK5 activator 1 (Homo sapiens, UniProt Q00535); test: Inhibition of human recombinant CDK5/P25 using myelin basic protein substrate; type: protein-complex assay
Cyclin-dependent kinase 5/CDK5 activator 1, sequence (Q00535 whole entry): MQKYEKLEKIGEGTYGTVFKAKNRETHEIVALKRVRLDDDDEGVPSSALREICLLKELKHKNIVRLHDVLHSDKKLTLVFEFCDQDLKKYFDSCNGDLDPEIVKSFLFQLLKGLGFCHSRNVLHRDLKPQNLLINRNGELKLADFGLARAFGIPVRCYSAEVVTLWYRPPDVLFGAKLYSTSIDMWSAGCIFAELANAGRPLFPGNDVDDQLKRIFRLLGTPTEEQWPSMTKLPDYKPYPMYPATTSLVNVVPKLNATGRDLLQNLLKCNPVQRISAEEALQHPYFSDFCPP
Cyclin-dependent kinase 5/CDK5 activator 1, sequence (Q15078 whole entry, further chain): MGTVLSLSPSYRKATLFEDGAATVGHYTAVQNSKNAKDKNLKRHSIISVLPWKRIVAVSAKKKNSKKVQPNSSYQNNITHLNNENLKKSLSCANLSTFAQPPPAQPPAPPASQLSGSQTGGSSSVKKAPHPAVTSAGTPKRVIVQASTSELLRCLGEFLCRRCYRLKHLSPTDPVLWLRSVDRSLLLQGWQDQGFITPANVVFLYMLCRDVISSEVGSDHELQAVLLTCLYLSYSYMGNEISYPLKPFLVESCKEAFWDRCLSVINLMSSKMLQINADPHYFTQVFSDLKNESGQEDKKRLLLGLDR

[11] = system: Caco-2; test: Antiproliferative activity against human Caco2 cells assessed as cell diminution incubated for 48 hrs by […] dye staining based assay; type: functional; summary of the method: as §1
[12] = Antiproliferative activity against human Skin fibroblasts assessed as cell diminution incubated for 48 hrs by […] dye staining based assay; conditions: skin fibroblast; summary of the method: as §1
[13] = system: PC-3; test: Antiproliferative activity against human PC3 cells assessed as cell diminution incubated for 48 hrs by […] dye staining based assay; type: functional; summary of the method: as §1
[14] = target: Phosphatidylinositol 4,5-bisphosphate 3-kinase catalytic subunit gamma isoform (Homo sapiens, UniProt P48736); test: Inhibition of PI3K p110gamma by fluorescence based immunoassay
Phosphatidylinositol 4,5-bisphosphate 3-kinase catalytic subunit gamma isoform, sequence (P48736 whole entry, looked up, canonical isoform): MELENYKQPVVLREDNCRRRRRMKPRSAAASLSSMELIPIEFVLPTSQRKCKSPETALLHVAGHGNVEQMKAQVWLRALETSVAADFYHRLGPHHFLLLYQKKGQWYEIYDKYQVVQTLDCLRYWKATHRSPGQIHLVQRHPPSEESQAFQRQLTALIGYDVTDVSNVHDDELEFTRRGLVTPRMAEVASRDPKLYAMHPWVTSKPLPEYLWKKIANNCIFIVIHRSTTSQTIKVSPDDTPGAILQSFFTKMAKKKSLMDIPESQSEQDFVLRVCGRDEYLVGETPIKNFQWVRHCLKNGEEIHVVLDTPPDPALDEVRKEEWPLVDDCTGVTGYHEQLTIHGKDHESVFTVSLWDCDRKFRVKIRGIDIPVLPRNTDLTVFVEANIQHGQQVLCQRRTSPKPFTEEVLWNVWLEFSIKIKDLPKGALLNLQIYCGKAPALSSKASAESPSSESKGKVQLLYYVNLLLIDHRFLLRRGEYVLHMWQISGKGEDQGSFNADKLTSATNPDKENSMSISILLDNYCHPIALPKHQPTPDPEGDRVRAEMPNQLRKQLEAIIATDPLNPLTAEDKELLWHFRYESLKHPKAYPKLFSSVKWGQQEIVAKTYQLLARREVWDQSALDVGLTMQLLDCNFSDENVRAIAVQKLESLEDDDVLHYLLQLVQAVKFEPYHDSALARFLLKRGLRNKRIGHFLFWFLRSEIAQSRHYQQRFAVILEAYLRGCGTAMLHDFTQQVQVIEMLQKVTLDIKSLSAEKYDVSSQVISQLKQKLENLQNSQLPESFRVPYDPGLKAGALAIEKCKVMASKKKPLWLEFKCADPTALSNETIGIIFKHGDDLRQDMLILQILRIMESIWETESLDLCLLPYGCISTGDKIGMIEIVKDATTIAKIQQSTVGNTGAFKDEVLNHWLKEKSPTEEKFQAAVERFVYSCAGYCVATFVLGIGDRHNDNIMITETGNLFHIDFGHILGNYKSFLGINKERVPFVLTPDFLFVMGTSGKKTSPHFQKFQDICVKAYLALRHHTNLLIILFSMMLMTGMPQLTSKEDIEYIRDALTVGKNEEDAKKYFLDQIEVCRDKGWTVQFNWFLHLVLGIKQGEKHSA

[15] = system: Huh-7; test: Antiproliferative activity against human HuH7 cells assessed as cell diminution incubated for 48 hrs by […] dye staining based assay; type: functional; summary of the method: as §1
[16] = system: NCI-H727; test: Antiproliferative activity against human NCI-H727 cells assessed as cell diminution incubated for 48 hrs by […] dye staining based assay; type: functional; summary of the method: as §1

Row | SMILES | IC50 [1] [µM] | IC50 [2] [µM] | IC50 [3] [µM] | IC50 [4] [µM] | IC50 [6] [µM] | IC50 [7] [µM] | IC50 [8] [µM] | IC50 [9] [µM] | IC50 [10] [µM] | IC50 [14] [µM] | IC50 [5] [µM] | Activity [11] [%] | Activity [12] [%] | Activity [13] [%] | Activity [15] [%] | Activity [16] [%]
1 | COc1ccc2c(c1)c1c(C)n[nH]c(=O)c1n2Cc1cccc([N+](=O)[O-])c1 | 4 | 2.5 | 4 | 1.5 | 5 | > 10 | 4 | 1.8 | > 10 | – | 2 | 50 | 50 | 50 | – | –
2 | COc1ccc(Cn2c3ccc(F)cc3c3c(C)n[nH]c(=O)c32)cc1 | 3 | 2.5 | 2 | 1 | 2 | > 10 | 2 | 4.2 | > 10 | – | 5 | – | – | – | – | –
3 | Cc1n[nH]c(=O)c2c1c1cc(Br)ccc1n2Cc1ccc(C#N)cc1 | 3 | 2 | 2 | 2 | 2 | > 10 | 4 | 1.9 | > 10 | > 10 | 2 | – | – | – | – | –
4 | Cc1n[nH]c(=O)c2c1c1cc(Br)ccc1n2Cc1ccc([N+](=O)[O-])cc1 | 1 | 1.5 | 2 | 1 | 2 | > 10 | 4 | 6 | > 10 | > 10 | 2 | – | – | – | – | –
5 | Oc1cccc(-c2nc(N3CCOCC3)c3oc4ncccc4c3n2)c1 [PI-103] | 3 | 1.5 | 1 | 1.5 | 0.9 | – | 15 | – | – | – | 1.5 | – | 30 | – | 40 | 30
6 | Cc1n[nH]c(=O)c2c1c1cc(Br)ccc1n2Cc1cccc([N+](=O)[O-])c1 | 4 | 5 | 4 | 2 | 3 | > 10 | 5 | 5.1 | > 10 | 4.1 | 5 | – | – | – | – | –
7 | Cc1n[nH]c(=O)c2c1c1cc(F)ccc1n2Cc1ccc([N+](=O)[O-])cc1 | 5 | 0.6 | 5 | 5 | 2 | > 10 | 2 | > 10 | > 10 | – | > 25 | – | – | – | – | –
8 | COc1ccc2c(c1)c1c(C)n[nH]c(=O)c1n2Cc1ccc([N+](=O)[O-])cc1 | 2.5 | 3 | 5 | 3 | 5 | > 10 | 2 | 2.6 | > 10 | – | 4 | – | – | – | – | –
9 | COc1ccc(Cn2c3ccc(OC)cc3c3c(C)n[nH]c(=O)c32)cc1 | – | – | – | – | – | > 10 | – | > 10 | > 10 | – | – | – | – | – | – | –
10 | COc1ccc2[nH]c3c(=O)[nH]nc(C)c3c2c1 | 5 | 7 | 15 | 3 | 8 | 5 | 5 | > 10 | > 10 | – | 20 | – | – | – | – | –
11 | Cc1n[nH]c(=O)c2c1c1cc(F)ccc1n2Cc1cccc([N+](=O)[O-])c1 | 6 | 0.7 | 4 | 3 | 2 | > 10 | 0.8 | > 10 | > 10 | – | > 25 | – | – | – | – | –
12 | COc1ccc(Cn2c3ccc(Br)cc3c3c(C)n[nH]c(=O)c32)cc1 | 5 | 2.5 | 4 | 1.5 | 2 | > 10 | 5 | 1.5 | > 10 | 5.2 | 4 | – | – | – | – | –
13 | Cc1n[nH]c(=O)c2[nH]c3ccc(F)cc3c12 | 2 | 3 | 5 | 1.5 | 4 | 5.6 | 4 | > 10 | > 10 | – | 10 | – | – | – | – | –
14 | CC[C@H](CO)Nc1nc(NCc2ccccc2)c2ncn(C(C)C)c2n1 [SELICICLIB] | 20 | 10 | 7 | – | – | – | – | – | – | – | > 25 | – | – | – | – | –
15 | Cc1n[nH]c(=O)c2c1c1cc(F)ccc1n2Cc1ccc(C#N)cc1 | 4 | 1 | 5 | 3 | 2 | > 10 | 1.5 | > 10 | > 10 | – | > 25 | – | – | – | – | –
16 | Cc1n[nH]c(=O)c2[nH]c3ccc(Br)cc3c12 | 3 | 3 | 5 | 1.5 | 2 | – | 6 | – | – | – | 8 | – | – | – | – | –

Further lines, with some results ahead:

Row | IC50 [1] [µM] | IC50 [2] [µM] | IC50 [3] [µM] | IC50 [4] [µM] | IC50 [6] [µM] | IC50 [7] [µM] | IC50 [8] [µM] | IC50 [9] [µM] | IC50 [10] [µM] | IC50 [14] [µM] | SMILES | IC50 [5] [µM] | Activity [11] [%] | Activity [12] [%] | Activity [13] [%] | Activity [15] [%] | Activity [16] [%]
17 | 4 | 2 | 5 | 2 | 3 | > 10 | 3 | 3.3 | > 10 | – | COc1ccc2c(c1)c1c(C)n[nH]c(=O)c1n2Cc1cccc(C#N)c1 | 5 | – | – | – | – | –
18 | 4 | 2.5 | 5 | 2 | 2 | > 10 | 4 | 0.091 | > 10 | 0.295 | Cc1n[nH]c(=O)c2c1c1cc(Br)ccc1n2Cc1cccc(C#N)c1 | 4 | – | – | – | – | –
19 | 5 | 2 | 2 | 2 | 2 | > 10 | 4 | 1.5 | > 10 | 2.2 | COc1cccc(Cn2c3ccc(Br)cc3c3c(C)n[nH]c(=O)c32)c1 | 3 | – | – | – | – | –
20 | 6 | 4 | 6 | 3 | 2 | > 10 | 12 | 5 | > 10 | – | Cc1n[nH]c(=O)c2c1c1cc(F)ccc1n2Cc1cccc(C#N)c1 | 8 | – | – | – | – | –
21 | 3 | 2.5 | 2 | 1 | 2 | > 10 | 3 | 6.3 | > 10 | – | COc1cccc(Cn2c3ccc(OC)cc3c3c(C)n[nH]c(=O)c32)c1 | 1 | – | – | – | – | –
22 | 2 | 0.4 | 4 | 1.5 | 2 | > 10 | 0.9 | > 10 | > 10 | – | COc1cccc(Cn2c3ccc(F)cc3c3c(C)n[nH]c(=O)c32)c1 | > 25 | – | – | – | – | –
23 | 2 | 2 | 4 | 2 | 6 | > 10 | 2 | 2.9 | > 10 | – | COc1ccc2c(c1)c1c(C)n[nH]c(=O)c1n2Cc1ccc(C#N)cc1 | 5 | – | – | 50 | – | –
